What all share (type): ADME, organism-based
A short description of data set [1]: Maximum plasma concentration at a concentration of 60 mg/kg perorally in rats along with control. Also noted: dose 60 mg/kg, route oral. The conditions noted are these: rat, po. An outline of the steps:
(§1)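 Cannulated male Sprague–Dawley rats (300–350 g), fasted 15 h, given 60 mg/kg by oral gavage under light O2/CO2 anaesthesia in 1 mL 5% DMSO/water at pH 8. Arterial plasma sampled 0–120 min and assayed by fluorescence polarization immunoassay. Cmax is observed; AUC0–120 is trapezoidal. F = AUCpo·dose_iv/(AUCiv·dose_po)×100, using iv 3 mg/kg. Mean ± SEM, 4–5 rats.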

The nature of data set [2]: Area under the curve at a concentration of 60 mg/kg perorally in rats along with control. The following applies: rat, in vivo, po, read-out: AUC 120 (converted). Further details: dose 60 mg/kg, route oral. An outline of the steps:
as §1

Data set [3] in a line: Oral bioavailability in rat (dose 60 mg/kg p.o.). The conditions noted are these: in vivo. Put shortly: as §1
The next data set relates to Rattus norvegicus. As to the kind of experiment: Bioavailability in rat (dose 3 mg/kg i.v.). The conditions noted are these: in vivo, iv.
The nature of data set [4]: Maximum plasma concentration at a concentration of 3 mg/kg in rats, intravenously. The following applies: rat, iv. Also noted: dose 3 mg/kg, route intravenous. Put shortly:
(§2)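 Male Sprague–Dawley rats (300–350 g) with femoral artery cannula, dosed next day at 3 mg/kg in 0.3 mL heparinized saline via lateral tail vein. Arterial blood drawn at 0, 5, 10, 15, 30, 60, 90, 120 min, and plasma frozen at –70 °C. Gentamicin measured by fluorescence polarization immunoassay (LOD 0.30 μg/mL). Cmax is the observed value; AUC0–120 by linear trapezoidal rule. Mean ± SEM, 4–5 rats.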

The nature of data set [5]: Area under the curve at a concentration of 3 mg/kg in rats, intravenously. Further details: dose 3 mg/kg, route intravenous. The following applies: rat, in vivo, iv, read-out: AUC 120 (converted). An outline of the steps:
as §2

Here are results for 3 compounds from ChEMBL document CHEMBL1148488, “Design, synthesis, and evaluation of a liposaccharide drug delivery agent: application to the gastrointestinal absorption of gentamicin” (J Med Chem, 2004).

As a reminder, the Cmax is the highest concentration seen after dosing. What is called AUC is the area under the concentration-time curve, a measure of exposure.

With `CNC(C)C1CC[C@H](N)[C@@H](OC2[C@@H](O)[C@@H](O[C@H]3OC[C@H](O)[C@@H](NC)[C@@H]3O)[C@H](N)C[C@@H]2N)O1.O=S(=O)(O)O` (stereo partly drawn), the Cmax was 770 ng/mL in data set [1] and 8190 ng/mL in data set [4]. Moreover, the AUC in data set [2] was 1180 ng·h/mL; in data set [5] it was 4180 ng·h/mL. The compound further yielded a bioavailability in data set [3] of 1.4%. This compound gave a F with Rattus norvegicus of 100%.

Turning to `CN[C@@H]1C(O)[C@H](O[C@@H]2C(O)C(O[C@H]3OC(CN)CCC3N)[C@@H](N)C[C@H]2N)OC[C@@H]1O.O=S(=O)(O)O` (stereo partly drawn), the Cmax in data set [1] came out at 770 ng/mL; in data set [4], 8190 ng/mL. In addition, the AUC in data set [2] is 1180 ng·h/mL; in data set [5] it was 4180 ng·h/mL. In data set [3] (read-out: Bioavailabiility), the bioavailability was 1.4%. This compound showed a Bioavailabiility with Rattus norvegicus of 100%.

Regarding `CN[C@@H]1[C@H](O)[C@H](O[C@H]2[C@H](N)C[C@H](N)C(O[C@H]3OC(C(C)N)CC[C@@H]3N)[C@H]2O)OC[C@@H]1O.O=S(=O)(O)O` (stereo partly drawn), the Cmax in data set [1] was determined as 770 ng/mL; in data set [4] it was 8190 ng/mL. In addition, the AUC in data set [2] is 1180 ng·h/mL; in data set [5], 4180 ng·h/mL. The compound also gave a bioavailability in data set [3] of 1.4%. Further, the F with Rattus norvegicus is recorded as 100%.
